Results published in ChEMBL document CHEMBL4715833, “Design, synthesis, in-vitro, in-vivo and in-silico studies of pyrrolidine-2,5-dione derivatives as multitarget anti-inflammatory agents” (Eur J Med Chem, 2020).

Columns and labels:
Homo sapiens = species: Homo sapiens; experiment: Selectivity index, ratio of IC50 for sheep COX1 to IC50 for recombinant human COX2 expressed in baculovirus infected Sf21 cells
How it was run: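 Enzymes activated for 5 min on ice with cofactor solution of 0.9 mM glutathione, hematin and 0.24 mM TMPD in 0.1 M Tris-HCl pH 8.0; COX-2 at 300 units/ml. Reaction started with 30 mM arachidonic acid stock, run 5 min, absorbance read at 570 nm. IC50 taken from inhibition-vs-concentration plots as means of three determinations. SI = IC50(COX-1)/IC50(COX-2).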

[1] = Inhibition of trypsin (unknown origin) using casein as substrate preincubated for 5 mins followed by substrate addition and measured after 20 mins; parameters: species or system Homo sapiens
How it was run: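 Trypsin 0.06 mg/ml in 20 mM Tris-HCl pH 7.4 with compound at 31.25–1000 µg/ml, 5 min at 37 °C. 0.8% (w/v) casein added, 20 min further, stopped with 70% perchloric acid. After centrifugation, supernatant absorbance read at 217 nm against buffer blank. % inhibition against control; IC50 from plot; three runs.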

[2] = Acute toxicity in ip dosed Swiss albino mouse assessed as mortality administered as single dose; format: organism-based; settings: in vivo
How it was run: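 Swiss albino mice of either sex (30-35 g), housed at 22-25 °C with 12 h light/dark and free food and water. Single i.p. dose; the saline control got 10 mL/kg. Deaths were counted 24 h after dosing. Dose table lists groups of 8 male and 8 female mice given 5 to 2000 mg/kg.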

[3] = Acute toxicity in Swiss albino mouse assessed as clinical changes in skin at 1000 mg/kg, ip administered as single dose measured after 4 hrs; format: organism-based; settings: in vivo
How it was run: (§1)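 Swiss albino mice of either sex (30-35 g), kept at 22-25 °C on a 12 h light/dark cycle with free food and water. Single i.p. dose; controls received normal saline 10 mL/kg. Animals were watched at random for allergic or abnormal behavioural signs during the first 4 h.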

[4] = Acute toxicity in Swiss albino mouse assessed as clinical changes in fur at 1000 mg/kg, ip administered as single dose measured after 4 hrs; format: organism-based; settings: in vivo; how it was run: as §1
[5] = Acute toxicity in Swiss albino mouse assessed as clinical changes in salivation at 1000 mg/kg, ip administered as single dose measured after 4 hrs; format: organism-based; settings: in vivo; how it was run: as §1
[6] = Acute toxicity in Swiss albino mouse assessed as clinical changes in piloerection at 1000 mg/kg, ip administered as single dose measured after 4 hrs; format: organism-based; settings: in vivo; how it was run: as §1
[7] = Acute toxicity in Swiss albino mouse assessed as clinical changes in perspiration at 1000 mg/kg, ip administered as single dose measured after 4 hrs; format: organism-based; settings: in vivo; how it was run: as §1
[8] = Acute toxicity in Swiss albino mouse assessed as clinical changes in defecation at 1000 mg/kg, ip administered as single dose measured after 4 hrs; format: organism-based; settings: in vivo; how it was run: as §1
[9] = Acute toxicity in Swiss albino mouse assessed as clinical changes in urinary incontinence at 1000 mg/kg, ip administered as single dose measured after 4 hrs; format: organism-based; settings: in vivo; how it was run: as §1
[10] = Acute toxicity in Swiss albino mouse assessed as changes in circulatory signs at 1000 mg/kg, ip administered as single dose measured after 4 hrs; format: organism-based; settings: in vivo; how it was run: as §1
[11] = Acute toxicity in Swiss albino mouse assessed as ptosis at 1000 mg/kg, ip administered as single dose measured after 4 hrs; format: organism-based; settings: in vivo; how it was run: as §1
[12] = Acute toxicity in Swiss albino mouse assessed as drowsiness at 1000 mg/kg, ip administered as single dose measured after 4 hrs; format: organism-based; settings: in vivo; how it was run: as §1
[13] = Acute toxicity in Swiss albino mouse assessed as convulsion at 1000 mg/kg, ip administered as single dose measured after 4 hrs; format: organism-based; settings: in vivo; how it was run: as §1
Mus musculus [14] = experiment: Antiinflammatory activity against carrageenan-induced paw edema in Swiss mouse assessed as inhibition of paw edema at 25 mg/kg administered 30 mins prior to carrageenan challenge and measured after 1 hr by […]-method (reference value: 7.66 +/- 3.753%); format: functional; settings: 1.5 h, time 90 min
Mus musculus [15] = experiment: Antiinflammatory activity against carrageenan-induced paw edema in Swiss mouse assessed as inhibition of paw edema at 50 mg/kg administered 30 mins prior to carrageenan challenge and measured after 1 hr by […]-method (reference value: 7.66 +/- 3.753%); format: functional; settings: 1.5 h, time 90 min
Mus musculus [16] = experiment: Antiinflammatory activity against carrageenan-induced paw edema in Swiss mouse assessed as inhibition of paw edema at 100 mg/kg administered 30 mins prior to carrageenan challenge and measured after 1 hr by […]-method (reference value: 7.66 +/- 3.753%); format: functional; settings: 1.5 h, time 90 min
Mus musculus [17] = experiment: Antiinflammatory activity against carrageenan-induced paw edema in Swiss mouse assessed as inhibition of paw edema at 25 mg/kg administered 30 mins prior to carrageenan challenge and measured after 2 hrs by […]-method (reference value: 7.39 +/- 2.475%); format: functional; settings: time 2.5 hrs
Mus musculus [18] = experiment: Antiinflammatory activity against carrageenan-induced paw edema in Swiss mouse assessed as inhibition of paw edema at 50 mg/kg administered 30 mins prior to carrageenan challenge and measured after 2 hrs by […]-method (reference value: 7.39 +/- 2.475%); format: functional; settings: time 2.5 hrs
Mus musculus [19] = experiment: Antiinflammatory activity against carrageenan-induced paw edema in Swiss mouse assessed as inhibition of paw edema at 100 mg/kg administered 30 mins prior to carrageenan challenge and measured after 2 hrs by […]-method (reference value: 7.39 +/- 2.475%); format: functional; settings: time 2.5 hrs
Mus musculus [20] = experiment: Antiinflammatory activity against carrageenan-induced paw edema in Swiss mouse assessed as inhibition of paw edema at 25 mg/kg administered 30 mins prior to carrageenan challenge and measured after 3 hrs by […]-method (reference value: 11.41 +/- 3.069%); format: functional; settings: time 3.5 hrs
Mus musculus [21] = experiment: Antiinflammatory activity against carrageenan-induced paw edema in Swiss mouse assessed as inhibition of paw edema at 100 mg/kg administered 30 mins prior to carrageenan challenge and measured after 4 hrs by […]-method (reference value: 14.46 +/- 1.568%); format: functional; settings: time 4.5 hrs
Mus musculus [22] = experiment: Antiinflammatory activity against carrageenan-induced paw edema in Swiss mouse assessed as inhibition of paw edema at 50 mg/kg administered 30 mins prior to carrageenan challenge and measured after 5 hrs by […]-method (reference value: 7.31 +/- 3.204%); format: functional; settings: time 5.5 hrs
Mus musculus [23] = experiment: Antiinflammatory activity against carrageenan-induced paw edema in Swiss mouse assessed as inhibition of paw edema at 100 mg/kg administered 30 mins prior to carrageenan challenge and measured after 5 hrs by […]-method (reference value: 7.31 +/- 3.204%); format: functional; settings: time 5.5 hrs
Mus musculus [24] = experiment: Antiinflammatory activity in histamine-induced paw edema in Balb/c mouse assessed as inhibition of paw edema at 100 mg/kg, ip administered 1 hr prior to histamine challenge and measured after 1 hr relative to control; format: functional; settings: time 2 hrs
How it was run: (§2)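 BALB/c mice of either sex (30–35 g), 8 per group, dosed i.p. with 10% DMSO, reference drug or compound (100 mg/kg). After 1 h, subplantar irritant: PGE2 0.01 µg/ml, bradykinin 20 µg/ml, histamine 0.1 ml of 1 mg/ml, or leukotriene 10 µg/ml.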

Mus musculus [25] = experiment: Antiinflammatory activity in bradykinin-induced paw edema in Balb/c mouse assessed as inhibition of paw edema at 100 mg/kg, ip administered 1 hr prior to bradykinin challenge and measured after 3 hrs relative to control; format: functional; settings: time 4 hrs; how it was run: as §2

SMILES	Ratio IC50 (Homo sapiens)	IC50 [1]	LD50 [2]	Activity [3]	Activity [4]	Activity [5]	Activity [6]	Activity [7]	Activity [8]	Activity [9]	Activity [10]	Activity [11]	Activity [12]	Activity [13]	inhibition in vivo at 25 mg/kg (Mus musculus [14])	inhibition in vivo at 50 mg/kg (Mus musculus [15])	inhibition in vivo at 100 mg/kg (Mus musculus [16])	inhibition in vivo at 25 mg/kg (Mus musculus [17])	inhibition in vivo at 50 mg/kg (Mus musculus [18])	inhibition in vivo at 100 mg/kg (Mus musculus [19])	further results
Cc1ccc(C(=O)CC2CC(=O)N(c3ccc(S(N)(=O)=O)cc3)C2=O)cc1 (stereo unspecified)	31.5	15.3 µM	1000 mg/kg	Non-Toxic	Non-Toxic	Non-Toxic	Non-Toxic	Non-Toxic	Non-Toxic	Non-Toxic	Non-Toxic	Non-Toxic	Non-Toxic	Non-Toxic	45.6%	51.5%	55.2%	53%	57.3%	63.8%	inhibition in vivo at 25 mg/kg (Mus musculus [20]): 51.5%; inhibition in vivo at 100 mg/kg (Mus musculus [21]): 66.1%; inhibition in vivo at 50 mg/kg (Mus musculus [22]): 59.3%; inhibition in vivo at 100 mg/kg (Mus musculus [23]): 68.2%; inhibition in vivo at 100 mg/kg (Mus musculus [24]): 32.4%; inhibition in vivo at 100 mg/kg (Mus musculus [25]): 27.1%
O=C1CCCCC1C1CC(=O)N(Cc2ccccc2)C1=O (stereo unspecified)	3.13	17.5 µM	1000 mg/kg	Non-Toxic	Non-Toxic	Non-Toxic	Non-Toxic	Non-Toxic	Non-Toxic	Non-Toxic	Non-Toxic	Non-Toxic	Non-Toxic	Non-Toxic	24.3%	34.5%	44.7%	28.3%	37.4%	49.6%	inhibition in vivo at 25 mg/kg (Mus musculus [20]): 23.3%; inhibition in vivo at 100 mg/kg (Mus musculus [21]): 49.7%; inhibition in vivo at 50 mg/kg (Mus musculus [22]): 47.8%; inhibition in vivo at 100 mg/kg (Mus musculus [23]): 55.1%; inhibition in vivo at 100 mg/kg (Mus musculus [25]): 12.4%
